# Measurements gathered from unrelated publications.
# Lines come from different studies, so protocols differ.
# ALDH2: Aldehyde dehydrogenase, mitochondrial (ALDH2, Homo sapiens, UniProt P05091)
# CYP1A2: Cytochrome P450 1A2 (CYP1A2, Homo sapiens, UniProt P05177)
# HDAC11: Histone deacetylase 11 (HDAC11, Homo sapiens, UniProt Q96DB2)
# CHRM1: Muscarinic acetylcholine receptor M1 (CHRM1, Homo sapiens, UniProt P11229)
# CYP3A4: Cytochrome P450 3A4 (CYP3A4, Homo sapiens, UniProt P08684)
SMILES,target,assay,system,setting,IC50 [µM]
Cc1cc2c(C(N)=O)c(N)n(-c3c(C)ccc(O)c3C)c2nc1C,"RAF proto-oncogene serine/threonine-protein kinase (RAF1, Homo sapiens, UniProt P04049, Y340D/Y341D)","enzyme activity, inhibitor, ADP detection",,,0.0044
Cc1cccc2c1NC(=O)/C2=C/c1cc(Cl)c(O)c(Cl)c1,ALDH2,"enzyme activity, inhibitor, fluorescence",,,12.7
CCCN(CCC)S(=O)(=O)c1ccc(C(=O)O)cc1,"Taste receptor type 2 member 14 (TAS2R14, Homo sapiens, UniProt Q9NYV8)","inositol phosphate, antagonist, TR-FRET",,,600
Cc1ccc(OCC(=O)N[C@@H](Cc2c[nH]c3ccccc23)C(=O)OC(C)C)cc1,CYP1A2,"enzyme activity, inhibitor","human, liver microsomes",30 min,> 50
COc1ccc(N(Cc2csc(-c3ccccc3)n2)C(=O)CCCCCC(=O)NO)cc1,HDAC11,"enzyme activity, inhibitor",,,> 10
CC(C)C[C@H](NC(=O)[C@@H](NC(=O)N[C@@H](Cc1ccccc1)C(=O)O)[C@@H]1CCN=C(N)N1)C(=O)N[C@H](C=O)Cc1ccccc1,"Chymase (CMA1, Homo sapiens, UniProt P23946)","enzyme activity, inhibitor",,,0.00777
COc1nc2ccc(Br)cc2cc1[C@@H](c1ccccc1)[C@@](O)(CCN(C)C)c1cccc2ccccc12,ALDH2,"enzyme activity, inhibitor, fluorescence",,,< 10
O=C(CCNC(=O)CNC(=O)CC(c1ccccc1)(c1ccccc1)c1ccccc1)NCC1CCN(Cc2ccc(F)cc2)CC1,CHRM1,"ligand displacement, radioligand",,cell membranes,5.9
O=C1Nc2ccccc2C12CC2c1cc(Cl)c(O)c(Cl)c1 (stereo not drawn),ALDH2,"enzyme activity, inhibitor, fluorescence",,,> 50
COc1ccc(N(Cc2csc(-c3ccc(C)cc3)n2)C(=O)CCCCCC(=O)NO)cc1,HDAC11,"enzyme activity, inhibitor",,,> 10
OCc1ccc(-c2nn(Cc3ccccc3)c3ccccc23)o1,CYP1A2,"enzyme activity, inhibitor","human, liver microsomes",,0.9
O=C(CCNC(=O)CNC(=O)CC(c1ccccc1)(c1ccccc1)c1ccccc1)NC[C@@H]1CCCN(Cc2cccnc2F)C1,CHRM1,"ligand displacement, radioligand",,cell membranes,> 30
CCc1oc2ccccc2c1C(=O)c1cc(Br)c(O)c(Br)c1,"Solute carrier organic anion transporter family member 1B1 (SLCO1B1, Homo sapiens, UniProt Q9Y6L6)","transporter uptake, inhibitor, radiometric",,oocytes,1.54
Cn1ccc(-c2ccc(-c3cc(C(=O)O)cc4cc(-c5ccc(C(F)(F)F)cc5)ccc34)cc2)n1,CYP3A4,"enzyme activity, inhibitor",,,10.8
CCc1cnn2c(NCc3ccc[n+]([O-])c3)cc(N3CCCC[C@H]3CCO)nc12,"Tyrosine-protein kinase JAK1 (JAK1, Homo sapiens, UniProt P23458)","enzyme activity, inhibitor, ELISA",,,0.062
CN(C)C(=O)c1cc2cnc(Nc3ccc(-c4ccc5c(=O)cc(N6CCOCC6)oc5c4)cc3)nc2n1C1CCCC1,CYP1A2,"enzyme activity, inhibitor, fluorescence",,pH 8,> 100
CNC(=O)[C@H](Cc1c[nH]c2ccccc12)NC(=O)[C@@H](CC(=O)NO)CC(C)C,"Collagenase 3 (MMP13, Homo sapiens, UniProt P45452)","enzyme activity, inhibitor",,,0.000129
C=CCn1c(=O)c2cnc(Nc3ccc(N4CCN(C)CC4)cc3)nc2n1-c1ccc2c(n1)[C@@](O)(CC)CC2,CYP3A4,"enzyme activity, inhibitor",,,7
